We go through 14 compounds from ChEMBL document CHEMBL1144157, “Synthesis of new 1-phenyl-3-{4-[(2E)-3-phenylprop-2-enoyl]phenyl}-thiourea and urea derivatives with anti-nociceptive activity” (2008).

Activity calls are given as the source filed them.

In experiment [1] the test system is Mus musculus. Briefly: Antinociceptive activity against acetic acid-induced abdominal constrictions in ip dosed Swiss mouse pretreated 30 mins before acetic acid challenge. Particulars: Abdomen; for ED50: read-out: ID50 (the source's name). Format: functional. The method in brief: (§1)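 Swiss mice (25–35 g), 10 ml/kg ip of compound (1–60 mg/kg) or 0.9% NaCl control, given 30 min before ip 0.6% acetic acid. Abdominal constrictions with hind-limb stretching counted cumulatively over 20 min, mice in separate glass funnels at 20–22 °C. Groups of six to eight. ID50 is the geometric mean with 95% confidence limits, found by graphical interpolation.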

For experiment [2], the system named is Mus musculus. The experiment can be described thus: Antinociceptive activity against acetic acid-induced abdominal constrictions in Swiss mouse assessed as maximal inhibition at 10 mg/kg, ip pretreated 30 mins before acetic acid challenge. The class given is functional. Particulars: Abdomen, route intraperitoneal. The method in brief: as §1
In experiment [3] the test system is Mus musculus. Briefly: Antinociceptive activity against formalin-induced paw pain in ip dosed Swiss mouse pretreated 30 mins before formalin challenge assessed after 0 to 5 mins. The class given is functional. Particulars: for ED50: read-out: ID50 (the source's name). The method in brief: (§2)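 Mice given compound (6–30 mg/kg, ip) or saline 30 min before intraplantar injection into the right hind paw of 20 µl 2.5% formalin (0.92% formaldehyde) in saline. Paw-licking time scored in a glass cylinder with a 45° mirror, 0–5 min (early phase) and 15–30 min (late phase). n = 6. ID50 as geometric mean with 95% confidence limits.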

In experiment [4] the test system is Mus musculus. Briefly: Antinociceptive activity against formalin-induced paw pain in ip dosed Swiss mouse pretreated 30 mins before formalin challenge assessed after 15 to 30 mins. The class given is functional. The conditions noted are these: for ED50: read-out: ID50 (the source's name). The method in brief:
as §2

For experiment [5], the system named is Mus musculus. Briefly: Antinociceptive activity against glutamate-induced paw pain in Swiss mouse assessed as maximal inhibition at 10 mg/kg, ip pretreated 30 mins before glutamate challenge. Format: functional. The conditions noted are these: route intraperitoneal. The method in brief:
(§3)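 Mice treated ip (6–30 mg/kg) 30 min before intraplantar injection into the right hind paw of 20 µl glutamate in PBS (30 µmol/paw). Time spent licking or biting the paw timed over 0–15 min in glass cylinders. n = 6. ID50 reported with 95% confidence limits.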

Experiment [6] concerns Mus musculus. Briefly: Antinociceptive activity against formalin-induced paw pain in Swiss mouse assessed as maximal inhibition at 30 mg/kg, ip pretreated 30 mins before formalin challenge assessed after 15 to 30 mins. The conditions noted are these: route intraperitoneal. Format: functional. The method in brief: as §2
Experiment [7] relates to Mus musculus. Briefly: Antinociceptive activity against formalin-induced paw pain in Swiss mouse assessed as maximal inhibition at 30 mg/kg, ip pretreated 30 mins before formalin challenge assessed after 0 to 5 mins. The class given is functional. Particulars: route intraperitoneal. The method in brief: as §2
Experiment [8] relates to Mus musculus. The experiment can be described thus: Antinociceptive activity against heat-induced paw licking in Swiss mouse assessed as increase in licking latency period at 10 mg/kg, ip pretreated 30 mins before heat challenge by hot plate method. Also noted: dose 10 mg/kg. Format: functional, organism-based. The method in brief: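 Mice dosed ip (10 mg/kg), saline, or morphine sc, 30 min before placement on a plate held at 56 ± 1 °C. Latency to hind-paw licking, paw shaking or jumping recorded. Animals with baseline latency above 20 s excluded; cut-off 30 s. n = 6.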

The test system of experiment [9] is Mus musculus. Briefly: Antinociceptive activity against acetic acid-induced abdominal constrictions in Swiss mouse assessed as maximal inhibition at 200 mg/kg, po pretreated 30 mins before acetic acid challenge. Particulars: Abdomen. Format: functional. The method in brief: (§4)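 Oral pretreatment (50–200 mg/kg) of Swiss mice before ip 0.6% acetic acid. Writhing (abdominal contractions plus hind-limb stretching) counted cumulatively for 20 min at 20–22 °C. Six animals per group, mean ± s.e.m. ID50 with 95% confidence limits obtained by graphical interpolation.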

Experiment [10] has as its system Mus musculus. The experiment can be described thus: Antinociceptive activity against glutamate-induced paw pain in Swiss mouse assessed as maximal inhibition at 30 mg/kg, ip pretreated 30 mins before glutamate challenge. The class given is functional. Particulars: route intraperitoneal. The method in brief: as §3
In experiment [11] the test system is Mus musculus. The experiment can be described thus: Antinociceptive activity against glutamate-induced paw pain in ip dosed Swiss mouse pretreated 30 mins before glutamate challenge. Format: functional. Particulars: read-out: ID50 (the source's name). The method in brief: as §3
The subject of experiment [12] is Mus musculus. The experiment can be described thus: Antinociceptive activity against acetic acid-induced abdominal constrictions in Swiss mouse assessed as maximal inhibition at 100 mg/kg, po pretreated 30 mins before acetic acid challenge. Format: functional. The conditions noted are these: Abdomen. The method in brief: as §4
In experiment [13] the test system is Mus musculus. The experiment can be described thus: Antinociceptive activity against capsaicin-induced paw pain in Swiss mouse assessed as maximal inhibition at 10 mg/kg, ip pretreated 30 mins before capsaicin challenge. The class given is functional, organism-based. Also noted: dose 10 mg/kg.
The subject of experiment [14] is Mus musculus. The experiment can be described thus: Antinociceptive activity against acetic acid-induced abdominal constrictions in po dosed Swiss mouse pretreated 30 mins before acetic acid challenge. The class given is functional. The conditions noted are these: Abdomen, read-out: ID50 (the source's name). The method in brief:
as §4

Experiment [15] deals with Mus musculus. The experiment can be described thus: Antinociceptive activity against acetic acid-induced abdominal constrictions in Swiss mouse assessed as maximal inhibition at 50 mg/kg, po pretreated 30 mins before acetic acid challenge. Particulars: Abdomen. Format: functional. The method in brief:
as §4

The subject of experiment [16] is Mus musculus. The experiment can be described thus: Antinociceptive activity against formalin-induced paw pain in Swiss mouse assessed as maximal inhibition at 6 mg/kg, ip pretreated 30 mins before formalin challenge assessed after 15 to 30 mins. The class given is functional. Particulars: route intraperitoneal. The method in brief:
as §2

The subject of experiment [17] is Mus musculus. Briefly: Antinociceptive activity against formalin-induced paw pain in Swiss mouse assessed as maximal inhibition at 10 mg/kg, ip pretreated 30 mins before formalin challenge assessed after 0 to 5 mins. Format: functional. Particulars: route intraperitoneal. The method in brief: as §2
In experiment [18] the test system is Mus musculus. Briefly: Antinociceptive activity against formalin-induced paw pain in Swiss mouse assessed as maximal inhibition at 10 mg/kg, ip pretreated 30 mins before formalin challenge assessed after 15 to 30 mins. Particulars: route intraperitoneal. Format: functional. The method in brief:
as §2

The subject of experiment [19] is Mus musculus. Briefly: Antinociceptive activity against acetic acid-induced abdominal constrictions in Swiss mouse at 60 mg/kg, ip pretreated 30 mins before acetic acid challenge. Format: functional, organism-based. Also noted: dose 60 mg/kg. Particulars: Abdomen. The method in brief: as §1

Regarding `O=C(/C=C/c1ccc(Cl)c(Cl)c1)c1ccc(NC(=S)Nc2ccc(Cl)cc2)cc1`, in the experiment on Mus musculus [1], the Activity result is “Dose-dependent effect” and the ED50 is 6.15 µmol/kg. Also, in the experiment with Mus musculus [2], the inhibition in vivo – broadly, the share of the control response that was lost under treatment – at 10 mg/kg turned out to be 97.5%.
For the compound `O=C(O)Cc1ccccc1Nc1c(Cl)cccc1Cl` [DICLOFENAC], the figures for the ED50 in the experiment on Mus musculus [3] and in the experiment with Mus musculus [4] were greater than 94 µmol/kg and 34.5 µmol/kg, respectively.
Regarding `Cc1ccc(/C=C/C(=O)c2ccc(NC(=S)Nc3ccc(Cl)cc3)cc2)cc1`, in the experiment with Mus musculus [1], the Activity result is “Dose-dependent effect” and the ED50 is 13.1 µmol/kg. For the same compound, the inhibition in vivo at 10 mg/kg with Mus musculus [2] is 75.3%.
Turning to `Cc1c(N(C)CS(=O)(=O)O)c(=O)n(-c2ccccc2)n1C` [DIPYRONE SODIUM], the ED50 with Mus musculus [1] turned out to be 162 µmol/kg; with Mus musculus [3], 154 µmol/kg; in the experiment on Mus musculus [4], 264 µmol/kg. For the same compound, in the experiment with Mus musculus [2], the inhibition in vivo at 10 mg/kg was determined as 33%.
In the case of `COc1ccc(/C=C/C(=O)c2ccc(NC(=S)Nc3ccc(Cl)cc3)cc2)cc1`, in the experiment with Mus musculus [1], the Activity result was “Dose-dependent effect” and the ED50 was 10.4 µmol/kg. In addition, in the experiment on Mus musculus [2], the inhibition in vivo at 10 mg/kg was 92%.
Turning to `O=C(/C=C/c1ccccc1)c1ccc(NC(=S)Nc2ccc(Cl)cc2)cc1`, the inhibition in vivo at 10 mg/kg with Mus musculus [5] came to 42.6%; in the experiment on Mus musculus [2] it was 94.5%; in the experiment on Mus musculus [17], 37.8%; in the experiment on Mus musculus [18], 62.6%. Also, the inhibition in vivo at 30 mg/kg in the experiment with Mus musculus [6] came out at 78.7%; in the experiment with Mus musculus [7] it was 53.9%; with Mus musculus [10], 58.3%. Also, the outcome in the experiment on Mus musculus [8] and in the experiment with Mus musculus [13] was inactive. In addition, the Activity entry in the experiment with Mus musculus [1], with Mus musculus [3] and in the experiment on Mus musculus [4] was “Dose-dependent effect” each time. Also, the ED50 came to 3.03 µmol/kg in the experiment with Mus musculus [1]; 62.1 µmol/kg in the experiment on Mus musculus [11]; 378 µmol/kg in the experiment on Mus musculus [14]; 69.3 µmol/kg in the experiment with Mus musculus [3]; 26.9 µmol/kg with Mus musculus [4]. Also, the inhibition in vivo at 200 mg/kg in the experiment with Mus musculus [9] came out at 55%. Further, the inhibition in vivo at 100 mg/kg with Mus musculus [12] was determined as 43.4%. For the same compound, the inhibition in vivo at 50 mg/kg in the experiment with Mus musculus [15] is 23.5%. Besides, in the experiment with Mus musculus [16], the inhibition in vivo at 6 mg/kg is 51%.
As for `O=C(Nc1ccc(Cl)cc1)Nc1ccc(C(=O)/C=C/c2ccc(Cl)c(Cl)c2)cc1`, in the experiment with Mus musculus [19], the outcome was inactive. In addition, the inhibition in vivo at 10 mg/kg in the experiment with Mus musculus [2] worked out at 21.6%.
For `COc1ccc(/C=C/C(=O)c2ccc(NC(=O)Nc3ccc(Cl)cc3)cc2)cc1`, in the experiment with Mus musculus [1], the Activity entry is “Dose-dependent effect” and the ED50 came to 31.1 µmol/kg. Further, the inhibition in vivo at 10 mg/kg in the experiment on Mus musculus [2] was found to be 84.4%.
For `Cc1ccc(/C=C/C(=O)c2ccc(NC(=O)Nc3ccc(Cl)cc3)cc2)cc1` the same measures were “Dose-dependent effect”, 39.7 µmol/kg and 42.8%.
Turning to `CC(=O)Oc1ccccc1C(=O)O` [ASPIRIN], the result in the experiment on Mus musculus [13] and in the experiment with Mus musculus [3] was inactive. Further, the ED50 in the experiment with Mus musculus [14] came out at 605 µmol/kg. Further, in the experiment with Mus musculus [2], the inhibition in vivo at 10 mg/kg is 35%.
Turning to `O=C(Nc1ccc(Cl)cc1)Nc1ccc(C(=O)/C=C/c2ccccc2)cc1`, in the experiment on Mus musculus [1], the Activity result was “Dose-dependent effect” and the ED50 was determined as 7.25 µmol/kg. Besides, the inhibition in vivo at 10 mg/kg with Mus musculus [2] was determined as 74.6%.
Consider `CC(=O)Nc1ccc(O)cc1` [ACETAMINOPHEN], for which the outcome in the experiment on Mus musculus [13] and with Mus musculus [3] was inactive. Moreover, the ED50 in the experiment on Mus musculus [14] is 1140 µmol/kg. Moreover, the inhibition in vivo at 10 mg/kg in the experiment on Mus musculus [2] is 38%.
With `O=C(/C=C/c1ccc(Cl)cc1)c1ccc(NC(=S)Nc2ccc(Cl)cc2)cc1`, in the experiment with Mus musculus [1], the Activity result is “Dose-dependent effect” and the ED50 is 7.59 µmol/kg. The inhibition in vivo at 10 mg/kg with Mus musculus [2] turned out to be 100%.
For `O=C(Nc1ccc(Cl)cc1)Nc1ccc(C(=O)/C=C/c2ccc(Cl)cc2)cc1` the same measures were “Dose-dependent effect”, 45.4 µmol/kg and 51%.
